Source: paper PMC3081976 (Bioorganic & medicinal chemistry letters, 2010)

Experiment: Rat pharmacokinetics
Format: in vivo, Sprague-Dawley rats
Conditions: Sprague-Dawley, plasma; for clearance: iv, 1 mg/kg
In short: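 Sprague-Dawley rats (n = 3) received the test compound intravenously at 1 mg/kg; a separate oral gavage arm used 2 mg/kg. Blood was sampled at 5, 15, 30 min and 1, 2, 4, 6, 8 h into EDTA tubes and centrifuged to plasma. Plasma proteins were precipitated with acetonitrile and drug was quantified by LC-MS/MS. CL and t1/2 came from noncompartmental analysis.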

Structure (SMILES) | half-life [h] | clearance [mL/min/kg]
Cn1ccc(-c2cc(Nc3ccc(-n4cnc(N5CCOCC5)n4)cc3)ncc2Cl)n1 [Compound 16] | 6.5 | 0.9
Cc1ccc(-c2ncn(-c3ccc(Nc4cc(-c5ccn(C)n5)c(F)cn4)cc3)n2)cn1 [Compound 20] | 2.3 | 4.2
Cn1ccc(-c2cc(Nc3ccc(-n4cnc(-c5ccccn5)n4)cc3)ncc2F)n1 [Compound 21] | 3.4 | 4

Second part, the molecule after the results:

half-life [h] | clearance [mL/min/kg] | Structure (SMILES)
1.3 | 9 | Cc1nc(C)n(-c2ccc(Nc3cc(-c4ccn(C)n4)c(Cl)cn3)cc2)n1 [Compound 15]
1.5 | 6.4 | Cc1nc(C)n(-c2ccc(Nc3cc(-c4nn(C)cc4-c4ccc(F)cc4)ccn3)cc2)n1 [Compound 37]
